Experiment [1] addresses T1, Adrenergic receptor alpha-2 (Rattus norvegicus) (UniProt P22086+P19328+P22909). Put plainly: Binding affinity for alpha-2 adrenergic receptor by displacement of [3H]clonidine at 10e-6 M from rat brain homogenate preparation. The class given is tissue-based. Put shortly:
(§1)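 Rat brain homogenate; percentage displacement of [3H]clonidine by test agent at 10⁻⁶ M; NA denotes under 50%. Mean ± SEM of at least three separate experiments, each in triplicate.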

The test system of experiment [2] is Rattus norvegicus. The experiment can be described thus: Antihypertensive activity in spontaneously hypertensive rats (SHR) at 5 mg/kg dose (po) after 6 h. The class given is functional. In a few lines:
(§2)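 Spontaneously hypertensive rats given 5 mg/kg orally; blood pressure measured, with percentage reduction determined at 1 and 6 h after dosing.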

The species entered for experiment [3] is Oryctolagus cuniculus. Put plainly: Concentration producing a 40% reduction in contractile response in rabbit pulmonary artery (Functional alpha-antagonist activity); EC40-post.
The target in experiment [4] is T2, Adrenergic receptor alpha-1 (Rattus norvegicus, UniProt P15823+P23944+P43140).
T2 sequence (P15823 whole entry): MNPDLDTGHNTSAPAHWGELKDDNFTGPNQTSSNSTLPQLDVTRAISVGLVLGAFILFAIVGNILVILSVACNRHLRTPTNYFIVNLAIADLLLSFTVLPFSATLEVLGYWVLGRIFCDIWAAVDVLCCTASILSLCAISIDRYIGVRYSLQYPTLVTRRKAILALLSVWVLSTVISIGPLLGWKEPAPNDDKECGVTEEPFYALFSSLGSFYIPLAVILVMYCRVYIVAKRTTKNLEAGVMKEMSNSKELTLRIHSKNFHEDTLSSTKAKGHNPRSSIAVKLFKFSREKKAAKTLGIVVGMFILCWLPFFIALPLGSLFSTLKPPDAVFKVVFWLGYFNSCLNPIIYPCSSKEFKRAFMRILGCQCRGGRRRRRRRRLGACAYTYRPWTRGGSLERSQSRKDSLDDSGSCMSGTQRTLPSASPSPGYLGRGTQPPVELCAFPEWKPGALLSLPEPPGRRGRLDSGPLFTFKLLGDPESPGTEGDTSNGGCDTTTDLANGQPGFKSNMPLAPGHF
T2 sequence (P23944 whole entry): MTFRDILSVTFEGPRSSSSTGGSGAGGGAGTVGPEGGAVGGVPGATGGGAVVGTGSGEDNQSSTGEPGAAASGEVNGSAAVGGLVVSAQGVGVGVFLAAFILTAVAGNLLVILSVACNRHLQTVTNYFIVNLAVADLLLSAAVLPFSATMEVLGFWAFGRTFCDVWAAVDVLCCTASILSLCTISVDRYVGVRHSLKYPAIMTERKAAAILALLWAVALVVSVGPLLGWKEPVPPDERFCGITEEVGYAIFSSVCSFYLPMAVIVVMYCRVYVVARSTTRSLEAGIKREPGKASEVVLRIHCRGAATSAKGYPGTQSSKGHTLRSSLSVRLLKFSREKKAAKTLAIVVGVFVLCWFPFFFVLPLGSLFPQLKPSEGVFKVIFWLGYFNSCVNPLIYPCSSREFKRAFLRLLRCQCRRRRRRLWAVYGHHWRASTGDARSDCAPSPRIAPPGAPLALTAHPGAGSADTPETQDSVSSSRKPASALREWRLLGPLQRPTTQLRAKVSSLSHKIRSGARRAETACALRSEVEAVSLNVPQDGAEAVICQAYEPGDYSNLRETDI
T2 sequence (P43140 whole entry): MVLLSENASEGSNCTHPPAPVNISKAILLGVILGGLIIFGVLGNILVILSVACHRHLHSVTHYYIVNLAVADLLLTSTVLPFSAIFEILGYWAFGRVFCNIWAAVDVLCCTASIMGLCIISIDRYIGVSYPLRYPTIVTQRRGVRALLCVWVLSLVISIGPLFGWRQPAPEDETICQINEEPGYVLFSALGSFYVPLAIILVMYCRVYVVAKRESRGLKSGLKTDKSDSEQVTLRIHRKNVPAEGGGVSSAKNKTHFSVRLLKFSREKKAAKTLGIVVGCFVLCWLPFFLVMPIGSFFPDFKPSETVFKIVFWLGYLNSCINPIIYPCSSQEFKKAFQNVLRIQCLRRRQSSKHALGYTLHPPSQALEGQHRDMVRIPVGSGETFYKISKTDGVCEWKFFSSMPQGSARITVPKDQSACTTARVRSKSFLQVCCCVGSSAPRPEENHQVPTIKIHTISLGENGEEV
The experiment can be described thus: Binding affinity for alpha-1 adrenergic receptor by displacement of [3H]-prazosin from rat brain homogenate preparation. It counts as tissue-based.

Experiment [5] is filed under the species Oryctolagus cuniculus. The experiment can be described thus: Concentration producing a 40% increase in [3H]- overflow in rabbit pulmonary artery (Functional alpha-antagonist activity); EC40-pre NA=indicates no activity at 10e-5 M.
The test system of experiment [6] is Rattus norvegicus. Put plainly: Antihypertensive activity in spontaneously hypertensive rats (SHR) at 5 mg/kg dose (po) after 1 h. It counts as functional. In a few lines:
as §2

Experiment [7] is filed under the species Oryctolagus cuniculus. Put plainly: Concentration producing a 40% increase in [3H]- overflow in rabbit pulmonary artery (Functional alpha-antagonist activity);EC40-pre, NA=indicates no activity at 10e-5 M.
Experiment [8] has as its target T1, Adrenergic receptor alpha-2 (Rattus norvegicus). The experiment can be described thus: Binding affinity for alpha-2 adrenergic receptor by displacement of [3H]clonidine at 10e-6 M from rat brain homogenate preparation; indicates less than 50%. It counts as tissue-based. In a few lines: as §1
Experiment [9] has the same target. The experiment can be described thus: Binding affinity for alpha-2 adrenergic receptor by displacement of [3H]clonidine at 10e-6 M from rat brain homogenate preparation; NA=indicates less than 50%. It counts as tissue-based. In a few lines: as §1
Experiment [10] is filed under the species Oryctolagus cuniculus. The experiment can be described thus: Concentration producing a 40% reduction in contractile response in rabbit pulmonary artery (Functional alpha-antagonist activity).
The species named for experiment [11] is Oryctolagus cuniculus. Put plainly: Concentration producing a 40% increase in [3H]- overflow in rabbit pulmonary artery (Functional alpha-antagonist activity).
Experiment [12] is filed under the species Oryctolagus cuniculus. Put plainly: Concentration producing a 40% increase in [3H]- overflow in rabbit pulmonary artery (Functional alpha-antagonist activity)d; NA= indicates no activity at 10e-5 M.

Activity calls are given as the source filed them. The calls are words filed in the database; no cut-off is given here.

The record followed here is ChEMBL document CHEMBL1124050, “2,4-Diamino-6,7-dimethoxyquinazolines. 4. 2-[4-(substituted oxyethoxy) piperidino] derivatives as alpha 1-adrenoceptor antagonists and antihypertensive agents” (J Med Chem, 1988).

Consider `CCOCCOC1CCN(c2nc(N)c3cc(OC)c(OC)cc3n2)CC1`, for which the Displacement in experiment [1] came out at 65.3%. For the same molecule, the results for the Reduction in experiment [2] and in experiment [6] were 20% and 22%, respectively. The EC40 in [3] is 0.038 µM. The molecule also registered a Ki in [4] of 1.81 nM. Further, the EC40 result in [5] is “inactive”.

On to `COc1cc2nc(N3CCC(OCCOC4CCCC4)CC3)nc(N)c2cc1OC`, for which the Reduction in experiment [2] was found to be 11%; in [6] it was 20%.

Take `CCCCOCCOC1CCN(c2nc(N)c3cc(OC)c(OC)cc3n2)CC1`: in experiment [1], the Displacement was 76%. The Reduction came out at 20% in experiment [2] and 27% in [6]. This molecule registered a Ki in [4] of 1.03 nM.

For `COc1cc2nc(N3CCC(OCCOc4ccccc4)CC3)nc(N)c2cc1OC`, the Displacement in experiment [1] turned out to be 79.3%. Besides, the Reduction in experiment [2] stood at 18%; in [6], 26%. In addition, the EC40 in [3] turned out to be 0.044 µM. This molecule displayed a Ki in experiment [4] of 0.48 nM. Further, in [7], the EC40 result was “inactive”.

Consider `COc1cc2nc(N3CCC(OCCOC(C)C)CC3)nc(N)c2cc1OC`, for which, in experiment [1], the Displacement was 73.4%. The Reduction in experiment [2] is reported as 15%; in experiment [6], 26%. Moreover, in experiment [4], the Ki is reported as 0.67 nM.

Consider `CCOCC(OC1CCN(c2nc(N)c3cc(OC)c(OC)cc3n2)CC1)c1ccccc1` (stereo unspecified), for which the Reduction in [2] is 19%; in [6], 24%. In addition, the Displacement in [8] was < 50%. Also, the Ki in [4] came out at 10 nM.

With `COCCOC1CCN(c2nc(N)c3cc(OC)c(OC)cc3n2)CC1`, the Displacement in experiment [1] turned out to be 53%. Besides, the results for the Reduction in experiment [2] and in [6] were 28% and 57%, respectively. Also, the Ki in experiment [4] was determined as 2.12 nM.

Regarding `CCOC(COC1CCN(c2nc(N)c3cc(OC)c(OC)cc3n2)CC1)c1ccccc1` (stereo unspecified), in experiment [1], the Displacement stood at 84.5%. Further, the Reduction in [2] was determined as 12%; in experiment [6] it was 16%. This molecule came in with a Ki in [4] of 0.52 nM.

`COc1cc2nc(N3CCC(OCC(C)(O)c4ccccc4)CC3)nc(N)c2cc1OC` (stereo unspecified) had a Displacement in experiment [1] of 97%. Moreover, the Reduction in [2] was found to be 20%; in experiment [6], 23%. The Ki in [4] came out at 0.62 nM.

Turning to `COc1cc2nc(N3CCC(OCCO)CC3)nc(N)c2cc1OC`, the Reduction in experiment [2] came out at 10%; in experiment [6] it was 8%. In addition, in experiment [4], the Ki was 2.2 nM. Further, in experiment [9], the Displacement is < 50%.

In experiment [1], `COc1cc2nc(N3CCC(OCC(C)O)CC3)nc(N)c2cc1OC` (stereo unspecified) registered a Displacement of 55%. The Reduction stood at 19% in experiment [2] and 30% in experiment [6]. Moreover, the Ki in experiment [4] is recorded as 3.52 nM.

Take `COc1cc2nc(N3CCC(OCC(O)c4ccccc4)CC3)nc(N)c2cc1OC` (stereo unspecified): the Displacement in experiment [1] amounted to 91%. Besides, the Reduction in experiment [2] is listed as 16%; in [6] it was 26%. For the same molecule, the Ki in experiment [4] stood at 0.15 nM.

`COc1cc2nc(N3CCC(OCC(C)(C)OC)CC3)nc(N)c2cc1OC`: the Displacement in [1] turned out to be 75.7%. Also, the figures for the Reduction in experiment [2] and in experiment [6] were 9% and 20%, respectively. The molecule further gave a Ki in [4] of 1.14 nM.

Take `CCOC(C)COC1CCN(c2nc(N)c3cc(OC)c(OC)cc3n2)CC1` (stereo unspecified): in experiment [1], the Displacement was determined as 74.3%. The Reduction was 20% in experiment [2] and 43% in experiment [6]. Besides, in experiment [4], the Ki is given as 0.99 nM.

As for `COc1cc2nc(N3CCC(OCC(C)OC)CC3)nc(N)c2cc1OC` (stereo unspecified), in experiment [1], the Displacement is 68.7%. The values for the Reduction in [2] and in experiment [6] were 16% and 34%, respectively. The molecule further displayed a Ki in [4] of 1.41 nM.

As to `COc1cc2nc(N3CCC(OCC(C)(C)O)CC3)nc(N)c2cc1OC`, in experiment [1], the Displacement turned out to be 61.7%. The values for the Reduction in [2] and in [6] were 22% and 40%, respectively. For the same molecule, the Ki in experiment [4] is reported as 1.28 nM.

`COc1cc2nc(N3CCN(C(=O)c4ccco4)CC3)nc(N)c2cc1OC` [PRAZOSIN]: the Reduction in experiment [2] was 29%; in [6], 33%. The EC40 in [10] turned out to be 4.5 nM; in experiment [11], 1.3 µM.

Molecule `CCOC(C)(COC1CCN(c2nc(N)c3cc(OC)c(OC)cc3n2)CC1)c1ccccc1` (stereo unspecified) came in with a Displacement in experiment [1] of 97.5%. The figures for the Reduction in [2] and in experiment [6] were 13% and 20%, respectively. In addition, the Ki in [4] came out at 0.15 nM. In [12], the EC40 entry was “inactive”. Moreover, the EC40 in [10] was 15 nM.
